High-throughput results as filed in PubChem BioAssay.
DAGLB inhibitor: DAGLB lipase inhibitors, primary screen, biochemical, fluorescence, HTS. Diacylglycerol lipase-beta (Homo sapiens), Q8NCG7. HEK293T DAGLB membrane lysate, EnzChek fluorogenic substrate. inhibition, % at 5.17 µM. 340,000 tested, 0.059% active. AID 504411, 2011; in the data active means inhibition above about 34%
Target sequence (Q8NCG7 whole entry, looked up): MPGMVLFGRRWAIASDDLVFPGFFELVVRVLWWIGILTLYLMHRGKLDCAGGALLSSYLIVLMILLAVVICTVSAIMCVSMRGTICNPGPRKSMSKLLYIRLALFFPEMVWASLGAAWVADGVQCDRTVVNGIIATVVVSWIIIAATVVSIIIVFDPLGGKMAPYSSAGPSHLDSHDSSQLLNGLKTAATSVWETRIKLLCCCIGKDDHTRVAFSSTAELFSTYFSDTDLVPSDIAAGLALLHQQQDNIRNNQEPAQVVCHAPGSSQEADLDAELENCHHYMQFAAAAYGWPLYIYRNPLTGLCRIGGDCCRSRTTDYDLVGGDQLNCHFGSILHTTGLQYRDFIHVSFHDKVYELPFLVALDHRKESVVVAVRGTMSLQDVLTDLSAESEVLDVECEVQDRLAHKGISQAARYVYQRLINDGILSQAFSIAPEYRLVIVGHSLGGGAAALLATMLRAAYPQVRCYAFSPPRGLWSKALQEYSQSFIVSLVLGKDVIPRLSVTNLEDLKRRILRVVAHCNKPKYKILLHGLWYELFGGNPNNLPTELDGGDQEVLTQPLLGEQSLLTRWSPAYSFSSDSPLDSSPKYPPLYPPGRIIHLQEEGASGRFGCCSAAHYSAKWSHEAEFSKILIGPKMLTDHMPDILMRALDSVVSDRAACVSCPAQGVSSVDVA
PRMT1 FP inh: PRMT1 methyltransferase inhibitors, primary screen, biochemical, fluorescence polarization. AID 652257, 2013. inhibition, % at 2.79 µM. recombinant PRMT1, activity-based probe fluorescence polarization. Protein arginine N-methyltransferase 1 (Homo sapiens), Q99873. 370,000 tested, 1.3% active;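 active means inhibition above about 21% made by adding two undisclosed values, limit read from the data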
LEDGF integ inh: blockers of LEDGF/p75-dependent integrase strand transfer – biochemical, TR-FRET, high throughput, primary screen; TR-FRET IN-LEDGF/p75 DNA integration, Eu/Cy5; inhibition, % at 3.7 µM; 370,000 tested, 0.64% active;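 active means inhibition above the screen-wide mean plus 3 SD, cut at about 13% in these data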;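 further: signal is the Cy5 over europium emission ratio at 671 and 618 nm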
rCAG RNA binder: binders of r(CAG) RNA repeats, primary screen, biochemical, fluorescence; r(CAG) RNA repeat, TO-PRO-1 dye displacement fluorescence; inhibition, % at 3 µM; 370,000 tested, 1.3% active; AID 651821, 2012;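 active means inhibition above the plate cutoff, the mean of all test compounds on that plate plus 3 SD, cut at about 35% in these data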;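 further: higher means more dye released from RNA so lower well fluorescence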
ABHD4 inh: ABHD4 inhibitors, primary screen, biochemical, fluorescence polarization, mouse; (Lyso)-N-acylphosphatidylethanolamine lipase (Mus musculus), Q8VD66; purified mABHD4, FP-Rh probe fluorescence polarization; inhibition, % at 8.92 µM; 370,000 tested, 0.54% active;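 active means inhibition exceeding the mean over every tested compound plus 3 SD, cut at about 30% in these data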
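System: mouse ABHD4 enzyme, wild type / Medium: HEPES pH 7.0, NaCl, Pluronic buffer / Reagent: FP-Rh activity-based fluorescent probe / Control set: S159A mutant high control, sample median low control / Detection: fluorescence polarization with parallel and perpendicular emission, 525/598 nm / Schedule: 45 min + 60 min at 25 °C / Compound dosing: 8.92 µM, single dose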
HTRA1 inhibitor: HTRA1 serine protease inhibitors, primary screen, biochemical, fluorescence polarization, HTS | Q92743 | recombinant HTRA1, FP-rhodamine activity-based probe | inhibition, % at 5.96 µM | 340,000 tested, 0.5% active | AID 504803, 2011; in the data active means inhibition above about 36%
rCAG bind conf: small molecules binding CAG repeat RNA – biochemical, fluorescence, confirmation | inhibition, % at 3 µM | 4,300 tested, 70% active | shares compounds with rCAG RNA binder | r(CAG) RNA repeat, TO-PRO-1 dye displacement fluorescence;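 active means inhibition above a per-plate cutoff, the mean inhibition of sample wells plus 3 SD, cut at about 35% in these data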;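 further: loss of TO-PRO-1 fluorescence as compound displaces dye from 1x1 AA loop RNA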
dCAG dye counter: displacement of TO-PRO-1 from CAG DNA duplex, counter-screen for rCAG RNA repeat binder project, biochemical, fluorescence, TO-PRO-1 dye, d(CAG) DNA oligo; shares compounds with rCAG RNA binder; d(CAG) DNA oligo TO-PRO-1 dye displacement; inhibition, % at 3 µM; 4,300 tested, 94% active; AID 652068, 2013;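 active means inhibition above its plate's cutoff, the mean test-well inhibition plus 3 SD, cut at about 4.8% in these data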;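 further: hits displace the dye from DNA and so lower well fluorescence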
PRMT1 inh conf: PRMT1 methyltransferase inhibitors, confirmation, biochemical, fluorescence polarization, triplicate; shares compounds with PRMT1 FP inh; 3,300 tested, 42% active; AID 687036, 2013; inhibition, % at 2.79 µM; recombinant His-PRMT1, activity-based probe fluorescence polarization;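 active means mean inhibition across replicates above the hit cutoff derived for the earlier primary screen, cut at about 22% in these data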
ABHD4 confirm: ABHD4 inhibitors, retest, confirmation, biochemical, fluorescence polarization, mouse; shares compounds with ABHD4 inh; inhibition, % at 8.92 µM; 1,800 tested, 55% active; purified mABHD4, FP-Rh probe fluorescence polarization;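 active means mean inhibition across replicates above the hit cutoff set in the primary screen, cut at about 30% in these data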
Numbers stand for hits; n = inactive; x = no result given. Rows were chosen to be rich in hits. Some 3.2% of all compounds tested hit in one or more screens of this group.

SMILES	DAGLB inhibitor	PRMT1 FP inh	LEDGF integ inh	rCAG RNA binder	ABHD4 inh	HTRA1 inhibitor	rCAG bind conf	dCAG dye counter	ABHD4 confirm	others
O=C1c2ccccc2C(=O)c2c([N+](=O)[O-])ccc(O)c21	n	n	n	n	n	n	x	x	x
C=CCOc1ccc(C=NNc2ccc(S(=O)(=O)Nc3ccccc3C(=O)O)cc2[N+](=O)[O-])cc1OC	n	n	n	37	50	n	95	80	59
COc1ccc(NS(=O)(=O)c2cc(NC(=O)C3CC3)ccc2N2CCCCC2)cc1	n	n	n	n	n	n	x	x	x
O=C(NNc1nc2c(F)cccc2s1)c1cc(=O)c2ccccc2o1	n	n	n	58	39	n	68	24	30
COc1ccc([N+](=O)[O-])cc1NC(=O)COC(=O)C12CC3CC(CC(O)(C3)C1)C2	n	n	n	n	n	n	x	x	x
CCN(CC)S(=O)(=O)c1ccc(NC(=O)c2cc(-c3ccccc3)nc3ccccc23)cc1	n	n	n	n	n	n	x	x	x
CCOc1cc(Br)cc(C(c2c(C(=O)O)[nH]c3ccccc23)c2c(C(=O)O)[nH]c3ccccc23)c1O	n	n	n	95	61	n	84	59	68
CCOc1cccc(C=NNc2ccc(S(=O)(=O)Nc3ccccc3C(=O)O)cc2[N+](=O)[O-])c1O	n	n	n	76	62	n	86	54	66
O=C(CCCN1C(=O)/C(=C\c2ccco2)SC1=S)Nc1ccc(O)cc1C(=O)O	n	62	63	90	46	n	78	43	n	PRMT1 inh conf=37
N#C/C(=C(\O)c1ccco1)c1ccccn1	n	n	n	n	n	n	x	x	x
COc1ccc(NC2=CC(c3ccc(OC)cc3)N(c3ccc(OC)cc3)C2=O)cc1 (configuration not stated)	n	n	n	n	n	n	x	x	x
S=c1[nH]nc(-c2ccc(Cl)cc2)n1/N=C/C=C/c1ccco1	x	31	n	37	31	x	35	13	n	PRMT1 inh conf=n
O=C(NN=Cc1cc(Br)c(O)c(Br)c1)c1ccccc1NS(=O)(=O)c1cccs1	n	n	n	40	34	n	35	10	33
O=C1NN(c2cccc(Br)c2)C(=O)/C1=C\c1ccccc1	n	n	n	77	37	n	39	11	n
CCOc1ccc(/C=N/NC(=S)NC2CC3C=CC2C3)cc1 (configuration not stated)	x	n	n	n	n	x	x	x	x
COCCOC(=O)CC1=NC(=O)CS1	n	n	n	n	n	n	x	x	x
CN(c1ccc(O)cc1)c1nc(O)c(C2=c3ccccc3=NC2=O)s1	n	n	n	49	43	n	n	9.2	65
CSc1ccc(CN(C)CC(=O)Nc2ccccc2C(=O)NC2CC2)cc1	n	n	n	n	n	n	x	x	x
O=C(O)CC/C(=C\c1ccc(N2CCCC2)c([N+](=O)[O-])c1)c1nc2ccccc2s1	n	n	n	70	46	n	89	53	51
Cc1ccc(-n2nc3c(=O)n(CCCC(=O)NCc4ccc(F)cc4)nc(C)c3c2C)cc1	n	n	n	n	n	n	x	x	x
CC1CCc2c(sc3nn[nH]c(=O)c23)C1 (configuration not stated)	n	n	n	n	n	n	x	x	x
CC(=O)Nc1ccc(NC(=O)CSC2=NS(=O)(=O)c3cc(Cl)ccc3N2)cc1	n	n	n	n	n	n	x	x	x
CC(=O)Oc1cc(C)c(Cl)c2c(OC(C)=O)cc(C(C)=O)c(O)c12	x	24	n	40	68	x	n	6.8	39
Cc1nn(-c2ccccc2)c(Cl)c1/C=N/Nc1ccc(S(=O)(=O)Nc2ccccc2C(=O)O)cc1[N+](=O)[O-]	n	n	n	52	42	n	92	65	62
O=[N+]([O-])c1cc(Br)c(O)c(/C=N/Nc2nnnn2-c2cccc3ccccc23)c1	n	n	n	92	39	n	89	63	65
SMILES	DAGLB inhibitor	PRMT1 FP inh	LEDGF integ inh	rCAG RNA binder	ABHD4 inh	HTRA1 inhibitor	rCAG bind conf	dCAG dye counter	ABHD4 confirm	others
CC1CCN(c2ccc(C(=O)O)cc2NS(=O)(=O)c2ccc(Br)cc2)CC1	n	n	n	35	39	n	37	11	31
O=C(NCc1ccccc1)c1sc(=S)n2c1[nH]c(=O)c1ccccc12	n	n	n	47	32	n	83	50	42
Cc1cc(-c2cc(NC(=O)Cc3c(C)[nH]c4ccccc34)ccc2N(C)c2cccnc2)ccc1F	x	n	n	n	n	x	x	x	x
C=CCN1[C@H](Cc2ccccc2)COc2cccc(N3CCSCC3)c2S1(=O)=O	x	n	n	n	n	x	x	x	x
CC(C)(C)c1ccc(C(=O)Nc2ccc(C=C(C#N)C#N)cc2)cc1	n	n	n	n	n	n	x	x	x
CSc1ccc(C(c2c(C(=O)O)[nH]c3ccccc23)c2c(C(=O)O)[nH]c3ccccc23)cc1	n	n	n	89	46	n	82	50	61
O=C(/C=C1\C(=O)Nc2ccccc21)/C=C1\C(=O)Nc2ccccc21	n	53	n	39	41	n	n	20	n	PRMT1 inh conf=74
CCOC(=O)N1CCN(c2ncnc3c2[nH]c2ccc(OC)cc23)CC1	n	n	n	n	n	n	x	x	x
CCOC(=O)CNC(=O)N1CCCC(C(=O)c2ccccc2SC)C1 (configuration not stated)	n	n	n	n	n	n	x	x	x
Cc1noc(C)c1S(=O)(=O)N1CCCC(C(=O)NCc2ccccc2Cl)C1 (configuration not stated)	n	n	n	n	n	n	x	x	x
O=C(Nc1ccc2c(c1)OCCO2)NC1(C(F)(F)F)Oc2ccccc2O1	n	n	n	n	n	n	x	x	x
Cc1cccc(C)c1NC(=O)Nc1nc(C(N)c2ccccc2Cl)cs1 (configuration not stated)	x	n	n	n	n	x	x	x	x
